In ChEMBL document CHEMBL4052702 (Bioorg Med Chem Lett, 2017):

Experiments:
[1] = species: Homo sapiens; test: Inhibition of HDAC in human HeLa-S3 cells lysates assessed as remaining enzyme activity at 2.5 x 10^-6 M pre-incubated for 15 mins before HDAC-Glo I/II substrate addition and measured after 30 mins post substrate addition; assay type: cell-free
[2] = target: T1, Histone deacetylase 1 (Homo sapiens, UniProt Q13547); test: Inhibition of HDAC1 (unknown origin) assessed as remaining enzyme activity at 8 x 10^-6 M by ELISA-based assay
T1 sequence (Q13547 whole entry): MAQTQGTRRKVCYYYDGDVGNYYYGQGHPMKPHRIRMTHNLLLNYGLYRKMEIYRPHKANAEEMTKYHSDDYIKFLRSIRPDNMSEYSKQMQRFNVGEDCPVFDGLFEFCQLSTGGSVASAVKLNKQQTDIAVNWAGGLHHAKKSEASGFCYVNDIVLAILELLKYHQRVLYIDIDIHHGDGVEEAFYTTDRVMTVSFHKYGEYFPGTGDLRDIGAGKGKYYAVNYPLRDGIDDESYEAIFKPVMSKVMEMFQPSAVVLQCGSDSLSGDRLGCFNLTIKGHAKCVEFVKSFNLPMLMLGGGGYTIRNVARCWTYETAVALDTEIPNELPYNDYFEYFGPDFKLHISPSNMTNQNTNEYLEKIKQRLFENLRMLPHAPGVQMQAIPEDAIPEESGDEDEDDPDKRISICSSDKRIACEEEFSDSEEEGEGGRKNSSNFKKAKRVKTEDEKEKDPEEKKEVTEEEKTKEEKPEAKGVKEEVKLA

[3] = target: T1, Histone deacetylase 1; test: Inhibition of HDAC1 (unknown origin) assessed as remaining enzyme activity at 4 x 10^-6 M by ELISA-based assay
[4] = species: Homo sapiens; test: Inhibition of HDAC in human HeLa-S3 cells lysates assessed as remaining enzyme activity at 1.25 x 10^-6 M pre-incubated for 15 mins before HDAC-Glo I/II substrate addition and measured after 30 mins post substrate addition; assay type: cell-free
[5] = species: Homo sapiens; test: Inhibition of HDAC in human HeLa-S3 cells lysates assessed as remaining enzyme activity at 2 x 10^-5 M pre-incubated for 15 mins before HDAC-Glo I/II substrate addition and measured after 30 mins post substrate addition; assay type: cell-free
[6] = target: T2, Histone deacetylase 3 (Homo sapiens, UniProt O15379); test: Inhibition of HDAC3 (unknown origin) assessed as remaining enzyme activity at 1.25 uM by ELISA-based assay
T2 sequence (O15379 whole entry, canonical isoform): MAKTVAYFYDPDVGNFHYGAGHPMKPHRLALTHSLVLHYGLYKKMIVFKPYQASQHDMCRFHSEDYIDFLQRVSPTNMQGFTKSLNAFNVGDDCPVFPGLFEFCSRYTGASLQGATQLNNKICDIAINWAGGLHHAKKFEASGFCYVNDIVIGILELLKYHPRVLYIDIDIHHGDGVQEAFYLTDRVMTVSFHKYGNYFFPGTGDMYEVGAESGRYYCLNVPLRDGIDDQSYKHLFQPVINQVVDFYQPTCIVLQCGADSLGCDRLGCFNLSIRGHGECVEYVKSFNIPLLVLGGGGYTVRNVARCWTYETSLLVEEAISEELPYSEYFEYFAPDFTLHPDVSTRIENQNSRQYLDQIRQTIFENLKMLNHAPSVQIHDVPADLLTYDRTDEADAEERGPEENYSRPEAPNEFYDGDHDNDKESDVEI
Summary of the method: (§1)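 Isoform screen by ELISA-based HDAC activity assay against HDAC1, HDAC2, HDAC3 and HDAC6. Each analog was tested at one final concentration: 0.025, 0.125, 0.25 or 1.25 µM. Read-out is percent deacetylase activity remaining, given as the mean with standard error of at least two independent trials.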

[7] = target: T3, Histone deacetylase 2 (Homo sapiens, UniProt Q92769); test: Inhibition of HDAC2 (unknown origin) assessed as remaining enzyme activity at 1.25 uM by ELISA-based assay; summary of the method: as §1
T3 sequence (Q92769 whole entry): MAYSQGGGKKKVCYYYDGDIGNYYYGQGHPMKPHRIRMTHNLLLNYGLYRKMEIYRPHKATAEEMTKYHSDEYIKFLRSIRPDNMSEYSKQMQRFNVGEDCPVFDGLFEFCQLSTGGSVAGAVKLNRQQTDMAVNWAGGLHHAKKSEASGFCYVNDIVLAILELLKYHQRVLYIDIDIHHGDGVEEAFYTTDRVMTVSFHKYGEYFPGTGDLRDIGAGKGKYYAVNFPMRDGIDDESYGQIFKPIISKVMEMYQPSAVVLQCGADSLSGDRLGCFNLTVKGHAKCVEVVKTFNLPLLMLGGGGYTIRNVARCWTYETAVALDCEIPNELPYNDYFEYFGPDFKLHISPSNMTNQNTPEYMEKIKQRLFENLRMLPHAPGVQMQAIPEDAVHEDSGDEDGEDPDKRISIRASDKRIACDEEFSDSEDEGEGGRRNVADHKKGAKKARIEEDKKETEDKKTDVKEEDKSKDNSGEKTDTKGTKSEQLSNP

[8] = target: T2, Histone deacetylase 3; test: Inhibition of HDAC3 (unknown origin) assessed as remaining enzyme activity at 1.6 x 10^-5 M by ELISA-based assay
[9] = target: T3, Histone deacetylase 2; test: Inhibition of HDAC2 (unknown origin) assessed as remaining enzyme activity at 1.6 x 10^-5 M by ELISA-based assay
[10] = target: T2, Histone deacetylase 3; test: Inhibition of HDAC3 (unknown origin) assessed as remaining enzyme activity at 8 x 10^-6 M by ELISA-based assay
[11] = species: Homo sapiens; test: Inhibition of HDAC in human HeLa-S3 cells lysates assessed as remaining enzyme activity at 5 x 10^-6 M pre-incubated for 15 mins before HDAC-Glo I/II substrate addition and measured after 30 mins post substrate addition; assay type: cell-free
[12] = species: Homo sapiens; test: Inhibition of HDAC in human HeLa-S3 cells lysates assessed as remaining enzyme activity at 1 x 10^-5 M pre-incubated for 15 mins before HDAC-Glo I/II substrate addition and measured after 30 mins post substrate addition; assay type: cell-free
[13] = target: T1, Histone deacetylase 1; test: Inhibition of HDAC1 (unknown origin) assessed as remaining enzyme activity at 1.25 uM by ELISA-based assay; summary of the method: as §1
[14] = target: T3, Histone deacetylase 2; test: Inhibition of HDAC2 (unknown origin) assessed as remaining enzyme activity at 8 x 10^-6 M by ELISA-based assay
[15] = Inhibition of HDAC in human HeLa-S3 cells lysates pre-incubated for 15 mins before HDAC-Glo I/II substrate addition and measured after 30 mins post substrate addition; assay type: cell-based
[16] = target: T4, Protein deacetylase HDAC6 (Homo sapiens) (UniProt Q9UBN7); test: Inhibition of HDAC6 (unknown origin) assessed as remaining enzyme activity at 1.25 uM by ELISA-based assay
T4 sequence (whole entry): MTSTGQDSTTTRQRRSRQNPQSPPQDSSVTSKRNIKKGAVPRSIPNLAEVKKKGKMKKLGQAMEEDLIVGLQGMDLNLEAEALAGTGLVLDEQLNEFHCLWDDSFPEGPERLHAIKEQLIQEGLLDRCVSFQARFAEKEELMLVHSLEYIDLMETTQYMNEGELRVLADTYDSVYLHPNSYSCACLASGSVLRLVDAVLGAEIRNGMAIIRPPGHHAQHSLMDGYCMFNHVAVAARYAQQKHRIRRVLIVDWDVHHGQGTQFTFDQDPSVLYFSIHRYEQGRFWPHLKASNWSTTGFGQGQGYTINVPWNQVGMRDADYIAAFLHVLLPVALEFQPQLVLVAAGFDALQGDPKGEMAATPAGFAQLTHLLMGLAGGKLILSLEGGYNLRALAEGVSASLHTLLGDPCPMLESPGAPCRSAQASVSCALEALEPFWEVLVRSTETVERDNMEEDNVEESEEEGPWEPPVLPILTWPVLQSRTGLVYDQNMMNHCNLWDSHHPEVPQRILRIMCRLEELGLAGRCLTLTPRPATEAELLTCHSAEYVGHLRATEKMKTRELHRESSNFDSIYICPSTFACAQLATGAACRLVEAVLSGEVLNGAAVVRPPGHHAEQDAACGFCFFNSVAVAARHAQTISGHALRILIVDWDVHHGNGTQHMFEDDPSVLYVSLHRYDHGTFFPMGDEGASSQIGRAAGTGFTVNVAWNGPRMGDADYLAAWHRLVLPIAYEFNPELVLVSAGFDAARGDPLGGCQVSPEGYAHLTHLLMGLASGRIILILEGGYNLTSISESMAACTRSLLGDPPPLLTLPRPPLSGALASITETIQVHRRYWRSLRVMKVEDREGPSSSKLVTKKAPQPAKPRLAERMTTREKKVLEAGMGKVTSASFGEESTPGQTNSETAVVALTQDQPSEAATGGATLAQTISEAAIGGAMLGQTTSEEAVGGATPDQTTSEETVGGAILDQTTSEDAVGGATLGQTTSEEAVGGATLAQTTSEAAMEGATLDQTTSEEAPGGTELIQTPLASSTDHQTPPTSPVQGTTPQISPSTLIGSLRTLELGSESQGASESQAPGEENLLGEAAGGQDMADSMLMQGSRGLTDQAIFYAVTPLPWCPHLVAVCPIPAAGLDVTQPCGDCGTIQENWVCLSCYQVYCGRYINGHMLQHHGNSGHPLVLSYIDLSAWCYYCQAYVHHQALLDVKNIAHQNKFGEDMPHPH
Summary of the method: (§2)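 Single-concentration isoform screen using an ELISA-based HDAC activity assay, run in parallel against HDAC1, HDAC2, HDAC3 and HDAC6. Read-out is percent deacetylase activity remaining, given as the mean of at least two independent trials with standard error.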

[17] = species: Homo sapiens; test: Inhibition of HDAC in human HeLa-S3 cells lysates assessed as remaining enzyme activity at 1.5 x 10^-6 M pre-incubated for 15 mins before HDAC-Glo I/II substrate addition and measured after 30 mins post substrate addition; assay type: cell-free
[18] = target: T4, Protein deacetylase HDAC6 (Homo sapiens); test: Inhibition of HDAC6 (unknown origin) assessed as remaining enzyme activity at 0.25 uM by ELISA-based assay; summary of the method: as §2
[19] = target: T2, Histone deacetylase 3; test: Inhibition of HDAC3 (unknown origin) assessed as remaining enzyme activity at 0.25 uM by ELISA-based assay; summary of the method: as §1
[20] = target: T1, Histone deacetylase 1; test: Inhibition of HDAC1 (unknown origin) assessed as remaining enzyme activity at 0.25 uM by ELISA-based assay; summary of the method: as §1

| Compound | Activity [1] [%] | Activity [2] [%] | Activity [3] [%] | Activity [4] [%] | Activity [5] [%] | Activity [6] [%] | Activity [7] [%] | Activity [8] [%] | Activity [9] [%] | Activity [10] [%] | Activity [11] [%] | Activity [12] [%] | Activity [13] [%] | Activity [14] [%] | IC50 [15] [µM] | Activity [16] [%] | Activity [17] [%] | Activity [18] [%] | Activity [19] [%] | Activity [20] [%] |
| --- | --- | --- | --- | --- | --- | --- | --- | --- | --- | --- | --- | --- | --- | --- | --- | --- | --- | --- | --- | --- |
| O=C(CCCC(CCC(=O)Nc1ccccc1)Cc1ccccc1)NO (stereo not drawn) | 78 | 27 | 45 | 93 | 17 | 74 | 74 | 23 | 19 | 43 | 56 | 33 | 69 | 30 | 6.2 | 17 | – | – | – | – |
| CCCCCCC(CCCC(=O)NO)CCC(=O)Nc1ccccc1 (stereo not drawn) | 83 | 22 | 37 | 92 | 15 | 71 | 72 | 12 | 14 | 27 | 58 | 35 | 64 | 21 | 6.5 | 28 | – | – | – | – |
| CCCCC(CCCC(=O)NO)CCC(=O)Nc1ccccc1 (stereo not drawn) | – | – | 18 | – | – | – | – | – | – | – | – | – | – | – | 5 | – | 88 | 35 | 74 to 92 | 81 to 84 |
